In ChEMBL document CHEMBL1955787, “Design and synthesis of novel magnolol derivatives as potential antimicrobial and antiproliferative compounds” (Eur J Med Chem, 2012):
pIC50: −log10 of the molar value. Values after ≈ are worked out from the molar mass of the structure shown. Active and inactive are the calls of the source. The rule behind the calls is not given here.

Assays:
Staphylococcus aureus [1] = experiment: Antibacterial activity against Staphylococcus aureus ATCC 29213 after 24 hrs by micro dilution method; assay type: functional; conditions: ATCC 29213, 24 h
Procedure, shortened: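 Broth microdilution in Mueller Hinton broth. Inoculum from a 24 h culture in saline, set to 0.5 McFarland and diluted to a final 5 × 10^6 CFU mL-1. Two-fold serial dilutions, final 0.25–256 µg mL-1. Incubated 37 °C for 24 h and read visually. MIC is the lowest concentration with no turbidity.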

Staphylococcus aureus [2] = experiment: Antibacterial activity against methicillin-resistant Staphylococcus aureus 15187 after 24 hrs by micro dilution method; assay type: functional; conditions: Staphylococcus aureus, 15187, 24 h
Procedure, shortened: (§1)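 Broth microdilution in Mueller Hinton broth, two-fold serial dilutions, final 0.25 to 256 µg mL-1. Inoculum from 24 h culture in saline, set to 0.5 McFarland, diluted to a final 5 × 10^6 CFU mL-1. Plates held at 37 °C for 24 h and read by eye. MIC is the lowest concentration with no turbidity.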

Enterococcus [3] = experiment: Antibacterial activity against vancomycin-resistant Enterococcus after 24 hrs by micro dilution method; assay type: functional; procedure, shortened: as §1
Staphylococcus aureus [4] = experiment: Antibacterial activity against Staphylococcus aureus ATCC 29213 treated for 24 hrs followed by compound treated at 2 to 16 times MIC measured after 24 hrs by micro dilution method; assay type: functional; conditions: ATCC 29213, 24 h
Staphylococcus aureus [5] = experiment: Antibacterial activity against methicillin-resistant Staphylococcus aureus 15187 treated for 24 hrs followed by compound treated at 2 to 16 times MIC measured after 24 hrs by micro dilution method; assay type: functional; conditions: Staphylococcus aureus, 15187, 24 h
Procedure, shortened: (§2)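 MBC taken from the same 24 h microdilution plates (Mueller Hinton broth, final inoculum 5 × 10^6 CFU mL-1, 37 °C). […] Spots were incubated 24 h and colonies counted. MBC is the lowest concentration giving a 3 log drop from the starting inoculum.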

Enterococcus [6] = experiment: Antibacterial activity against vancomycin-resistant Enterococcus treated for 24 hrs followed by compound treated at 2 to 16 times MIC measured after 24 hrs by micro dilution method; assay type: functional; procedure, shortened: as §2
Candida albicans = experiment: Antifungal activity against Candida albicans ATCC 90028; assay type: functional
Aspergillus fumigatus = experiment: Antifungal activity against Aspergillus fumigatus LSI-II; assay type: functional
HL-60 [7] = experiment: Antiproliferative activity against human HL60 cells after 48 hrs by sulforhodamine B assay; assay type: functional, cell-based; conditions: HL-60, 48 h
Procedure, shortened: (§3)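 Sulforhodamine B assay following NCI guidelines. Log-phase cells seeded at 10^4 cells/well and allowed to attach for 24 h at 37 °C, 5% CO2. Exposed 48 h to 1:10 serial dilutions, four replicate wells per condition. Fixed with 50% cold TCA for 1 h at 4 °C, stained, dye dissolved in tris buffer, OD read at 540 nm. Blank-subtracted growth expressed relative to untreated (100%) and reported as IC50.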

PC-3 = experiment: Antiproliferative activity against human PC3 cells after 48 hrs by sulforhodamine B assay; assay type: functional, cell-based; conditions: PC-3, 48 h; procedure, shortened: as §3
MOLT-4 = experiment: Antiproliferative activity against human MOLT4 cells after 48 hrs by sulforhodamine B assay; assay type: functional, cell-based; conditions: MOLT-4, 48 h; procedure, shortened: as §3
HL-60 [8] = experiment: Induction of apoptosis in human HL60 cells assessed as DNA discrete ladder pattern formation at 5 to 30 uM after 24 hrs using ethidium bromide staining by agarose gel electrophoresis analysis; assay type: functional, cell-based
HL-60 [9] = experiment: Cell cycle arrest in human HL60 cells assessed as accumulation at sub-G1 phase after 24 hrs using propidium iodide staining by flow cytometry; assay type: functional, cell-based
Procedure, shortened: (§4)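 Cell-cycle (sub-G1) profiling of HL-60 cells at 1 × 10^6 per well, treated 24 h at 1, 10, 30 or 100 µM. Washed in ice-cold PBS, fixed in 70% ethanol at -20 °C for 30 min. Treated with RNase A (0.1 mg/mL) at 37 °C for 30 min, then propidium iodide (50 µg/mL) for 30 min on ice in the dark. Read with doublet discrimination and 488 nm excitation.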

HL-60 [10] = experiment: Cell cycle arrest in human HL60 cells assessed as accumulation at sub-G1 phase at 1 uM after 24 hrs using propidium iodide staining by flow cytometry; assay type: functional; procedure, shortened: as §4
HL-60 [11] = experiment: Cell cycle arrest in human HL60 cells assessed as accumulation at sub-G1 phase at 10 uM after 24 hrs using propidium iodide staining by flow cytometry; assay type: functional
Procedure, shortened: (§5)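 Time-course sub-G1 analysis of HL-60 cells exposed to 10 µM and sampled at 0, 6, 9, 18 and 24 h. Ethanol fixation, RNase A and propidium iodide staining as for the dose series, then flow cytometric DNA content at 488 nm excitation.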

HL-60 [12] = experiment: Cell cycle arrest in human HL60 cells assessed as accumulation at sub-G1 phase at 30 uM after 24 hrs using propidium iodide staining by flow cytometry; assay type: functional; procedure, shortened: as §4
HL-60 [13] = experiment: Cell cycle arrest in human HL60 cells assessed as accumulation at sub-G1 phase at 100 uM after 24 hrs using propidium iodide staining by flow cytometry; assay type: functional; procedure, shortened: as §4
HL-60 [14] = experiment: Cell cycle arrest in human HL60 cells assessed as accumulation at sub-G1 phase at 10 uM after 3 hrs using propidium iodide staining by flow cytometry; assay type: functional
HL-60 [15] = experiment: Cell cycle arrest in human HL60 cells assessed as accumulation at sub-G1 phase at 10 uM after 6 hrs using propidium iodide staining by flow cytometry; assay type: functional; procedure, shortened: as §5
HL-60 [16] = experiment: Cell cycle arrest in human HL60 cells assessed as accumulation at sub-G1 phase at 10 uM after 9 hrs using propidium iodide staining by flow cytometry; assay type: functional; procedure, shortened: as §5
HL-60 [17] = experiment: Cell cycle arrest in human HL60 cells assessed as accumulation at sub-G1 phase at 10 uM after 18 hrs using propidium iodide staining by flow cytometry; assay type: functional; procedure, shortened: as §5

Row | Compound | MIC (Staphylococcus aureus [1]) [µg/mL] | MIC (Staphylococcus aureus [2]) [µg/mL] | MIC (Enterococcus [3]) [µg/mL] | MBC (Staphylococcus aureus [4]) [µg/mL] | MBC (Staphylococcus aureus [5]) [µg/mL] | MBC (Enterococcus [6]) [µg/mL] | MIC (Candida albicans) | MIC (Aspergillus fumigatus) | pIC50 (HL-60 [7]) | pIC50 (PC-3) | pIC50 (MOLT-4) | further results
1 | CC[C@H]1OC(=O)[C@H](C)[C@@H](O[C@H]2C[C@@](C)(OC)[C@@H](O)[C@H](C)O2)[C@H](C)[C@@H](O[C@@H]2O[C@H](C)C[C@H](N(C)C)[C@H]2O)[C@](C)(O)C[C@@H](C)C(=O)[C@H](C)[C@@H](O)[C@]1(C)O [ERYTHROMYCIN] | 0.5 (≈ 0.681 µM) | 64 (≈ 87.2 µM) | 64 (≈ 87.2 µM) | 1 (≈ 1.36 µM) | 64 (≈ 87.2 µM) | 64 (≈ 87.2 µM) |  |  |  |  |  | 
2 | CCCCc1cc(Br)c(O)c(-c2cc(CCCC)cc(Br)c2O)c1 | 8 (≈ 17.5 µM) | 8 (≈ 17.5 µM) | 8 (≈ 17.5 µM) | 8 (≈ 17.5 µM) | 8 (≈ 17.5 µM) | 16 (≈ 35.1 µM) | inactive | inactive | < 4.00 | < 4.00 | < 4.00 | 
3 | C=CCc1cc(O)c(O)c(-c2cc(CC=C)cc(OC)c2O)c1 | 16 (≈ 51.2 µM) | 16 (≈ 51.2 µM) | 32 (≈ 102 µM) | 16 (≈ 51.2 µM) | 64 (≈ 205 µM) | 128 (≈ 410 µM) | inactive | inactive | < 4.00 | < 4.00 | < 4.00 | 
4 | C=CCc1cc(OC)c(O)c(-c2cc(CC=C)cc(OC)c2O)c1 | > 256 | > 256 | > 256 | > 256 | > 256 | > 256 | 64 µg/mL (≈ 196 µM) | 32 µg/mL (≈ 98 µM) | < 4.00 | < 4.00 | < 4.00 | 
5 | CCCCc1cc(I)c(O)c(-c2cc(CCCC)cc(I)c2O)c1 | 4 (≈ 7.27 µM) | 4 (≈ 7.27 µM) | 4 (≈ 7.27 µM) | 4 (≈ 7.27 µM) | 4 (≈ 7.27 µM) | 8 (≈ 14.5 µM) | inactive | inactive | 5.70 | 5.70 | 5.00 | Activity (HL-60 [8]): Active; Activity (HL-60 [9]): Dose-dependent effect; Activity (HL-60 [10]): 12%; Activity (HL-60 [11]): 52%; Activity (HL-60 [12]): 67%; Activity (HL-60 [13]): 78%; Activity (HL-60 [14]): 14%; Activity (HL-60 [15]): 21%; Activity (HL-60 [16]): 33%; Activity (HL-60 [17]): 44%
6 | C=CCc1cc(O)c(O)c(-c2cc(CC=C)cc(O)c2O)c1 | 8 (≈ 26.8 µM) | 16 (≈ 53.6 µM) | 16 (≈ 53.6 µM) | 8 (≈ 26.8 µM) | 16 (≈ 53.6 µM) | 32 (≈ 107 µM) | 128 µg/mL (≈ 429 µM) | 64 µg/mL (≈ 215 µM) | < 4.00 | < 4.00 | < 4.00 | 
7 | C=CCc1ccc(O)c(-c2cc(CC=C)ccc2O)c1 [MAGNOLOL] | 16 (≈ 60.1 µM) | 32 (≈ 120 µM) | 32 (≈ 120 µM) | 32 (≈ 120 µM) | 32 (≈ 120 µM) | 32 (≈ 120 µM) |  |  | 4.32 | 4.21 | 4.24 | 
8 | CCCc1cc(Cl)c(O)c(-c2cc(CCC)cc(Cl)c2O)c1 | 4 (≈ 11.8 µM) | 4 (≈ 11.8 µM) | 8 (≈ 23.6 µM) | 4 (≈ 11.8 µM) | 4 (≈ 11.8 µM) | 8 (≈ 23.6 µM) | inactive | inactive | < 4.00 | < 4.00 | < 4.00 | 
9 | O=c1[nH]cc(F)c(=O)[nH]1 [FLUOROURACIL] |  |  |  |  |  |  |  |  | 3.58 | 5.68 | 5.49 | 
10 | CCCCc1ccc(O)c(-c2cc(CCCC)cc(Br)c2O)c1 | 2 (≈ 5.3 µM) | 1 (≈ 2.65 µM) | 1 (≈ 2.65 µM) | 2 (≈ 5.3 µM) | 1 (≈ 2.65 µM) | 2 (≈ 5.3 µM) | inactive | inactive | 4.60 | 4.13 | 4.46 | 
11 | CCCc1ccc(O)c(-c2cc(CCC)cc(Cl)c2O)c1 | > 256 | > 256 | > 256 | > 256 | > 256 | > 256 | inactive | inactive | 4.07 | < 4.00 | < 4.00 | 
12 | CCCc1cc(Br)c(O)c(-c2cc(CCC)cc(Br)c2O)c1 | 4 (≈ 9.34 µM) | 4 (≈ 9.34 µM) | 4 (≈ 9.34 µM) | 4 (≈ 9.34 µM) | 4 (≈ 9.34 µM) | 8 (≈ 18.7 µM) | inactive | inactive | 4.52 | 4.02 | 4.26 | 
13 | CCCc1ccc(O)c(-c2cc(CCC)cc(Br)c2O)c1 | 8 (≈ 22.9 µM) | 16 (≈ 45.8 µM) | 16 (≈ 45.8 µM) | 8 (≈ 22.9 µM) | 16 (≈ 45.8 µM) | 32 (≈ 91.6 µM) | inactive | inactive | < 4.00 | < 4.00 | < 4.00 | 
14 | CCCCc1ccc(O)c(-c2cc(CCCC)cc(Cl)c2O)c1 | > 256 | > 256 | > 256 | > 256 | > 256 | > 256 | inactive | inactive | < 4.00 | < 4.00 | < 4.00 | 
15 | CCCCc1ccc(O)c(-c2cc(CCCC)cc(I)c2O)c1 | > 256 | > 256 | > 256 | > 256 | > 256 | > 256 | inactive | inactive | 4.30 | 4.22 | 4.18 | 
16 | CCCc1cc(I)c(O)c(-c2cc(CCC)cc(I)c2O)c1 | 64 (≈ 123 µM) | 64 (≈ 123 µM) | 64 (≈ 123 µM) | 64 (≈ 123 µM) | 64 (≈ 123 µM) | 64 (≈ 123 µM) | inactive | inactive | 5.15 | 5.15 | 4.74 | 
17 | CCCCc1cc(Cl)c(O)c(-c2cc(CCCC)cc(Cl)c2O)c1 | 8 (≈ 21.8 µM) | 8 (≈ 21.8 µM) | 8 (≈ 21.8 µM) | 8 (≈ 21.8 µM) | 8 (≈ 21.8 µM) | 16 (≈ 43.6 µM) | inactive | inactive | 4.05 | < 4.00 | < 4.00 | 
18 | CCCc1ccc(O)c(-c2cc(CCC)cc(I)c2O)c1 | > 256 | > 256 | > 256 | > 256 | > 256 | > 256 | inactive | inactive | 4.35 | 4.20 | 4.22 | 
19 | O=C(O)c1cn(C2CC2)c2cc(N3CCNCC3)c(F)cc2c1=O [CIPROFLOXACIN] | 0.25 (≈ 0.754 µM) | 8 (≈ 24.1 µM) | 32 (≈ 96.6 µM) | 0.5 (≈ 1.51 µM) | 8 (≈ 24.1 µM) | 64 (≈ 193 µM) |  |  |  |  |  | 
